{"data": "Measured values from different studies", "TYR": "Tyrosinase (TYR, Homo sapiens, UniProt P14679)", "ESR1": "Estrogen receptor (ESR1, Homo sapiens, UniProt P03372)", "NR3C1": "Glucocorticoid receptor (NR3C1, Homo sapiens, UniProt P04150)", "PRKACB": "cAMP-dependent protein kinase catalytic subunit beta (PRKACB, Homo sapiens, UniProt P22694)", "Abl2": "Abl2 (Mus musculus, UniProt Q4JIM5)", "Si": "Sucrase-isomaltase, intestinal (Si, Rattus norvegicus, UniProt P23739)", "PIK3C3": "Phosphatidylinositol 3-kinase catalytic subunit type 3 (PIK3C3, Homo sapiens, UniProt Q8NEB9)", "note": "Lines come from different studies, so protocols differ."}
{"target": "TYR", "test": "enzyme activity, inhibitor", "conditions": "50 µg/mL", "inhibition [%]": 66.7, "SMILES": "Cc1ccc(C(C)C)cc1NC(=O)COC(=O)c1ccc(O)cc1O"}
{"target": "ESR1", "test": "ligand displacement, radioligand", "conditions": "10 µM", "inhibition [%]": 0, "SMILES": "O=C(Nc1ccc(S(=O)(=O)N2CCC(Cl)CC2)cc1)c1ccc([N+](=O)[O-])o1"}
{"target": "NR3C1", "test": "cell-free assay", "conditions": "10 µM", "inhibition [%]": 9, "SMILES": "O=C(c1ccc(F)cc1)N(Cc1ccccc1)C1CCCCC1"}
{"target": "Prostaglandin E2 receptor EP3 subtype (PTGER3, Homo sapiens, UniProt P43115)", "test": "ligand displacement, radioligand", "conditions": "10 µM", "inhibition [%]": 12, "SMILES": "CCN(CC)c1ccc(C2Nc3ccc(C(=O)c4ccccc4)cc3NC3=C2C(=O)CC(C)(C)C3)cc1 (stereo not drawn)"}
{"target": "PRKACB", "test": "enzyme activity, inhibitor", "conditions": "0.1 µM", "inhibition [%]": 2, "SMILES": "COc1cc(-c2cc(-c3ccc(N4CCNCC4)cc3)cnc2C)cc(OC)c1OC"}
{"target": "Alpha-2C adrenergic receptor (ADRA2C, Homo sapiens, UniProt P18825)", "test": "ligand displacement", "conditions": "10 µM", "inhibition [%]": 84.8, "SMILES": "CCCNc1nc2ccccc2n1Cc1ccc(Cl)cc1"}
{"target": "NR3C1", "test": "cell-free assay", "conditions": "10 µM", "inhibition [%]": 11, "SMILES": "COc1cc(NC(C)=O)c(Cl)cc1C(=O)Nc1nccs1"}
{"target": "TYR", "test": "enzyme activity, inhibitor", "conditions": "50 µg/mL", "inhibition [%]": 54.6, "SMILES": "Cc1ccc(C(C)C)cc1NC(=O)COC(=O)c1cc(O)cc(O)c1"}
{"target": "Abl2", "test": "enzyme activity, inhibitor", "conditions": "0.3 µM", "inhibition [%]": 16, "SMILES": "CNC(=O)c1cc(Oc2ccc(NC(=O)Nc3ccc(Cl)c(C(F)(F)F)c3)cc2)ccn1"}
{"target": "Si", "test": "enzyme activity, inhibitor", "conditions": "25 µg/mL", "inhibition [%]": 21.4, "SMILES": "O=c1c(O[C@@H]2O[C@H](CO)[C@@H](O)[C@H](O)[C@H]2O)c(-c2ccc(O)c(O)c2)oc2cc(O)cc(O)c12"}
{"target": "NR3C1", "test": "cell-free assay", "conditions": "10 µM", "inhibition [%]": 21.6, "SMILES": "Oc1cccc(Nc2nc(-c3ccc(F)cc3F)cs2)c1"}
{"target": "Si", "test": "enzyme activity, inhibitor", "conditions": "50 µg/mL", "inhibition [%]": 31.5, "SMILES": "O=c1c(O[C@@H]2O[C@@H](CO)[C@H](O)[C@H]2O)c(-c2ccc(O)c(O)c2)oc2cc(O)cc(O)c12"}
{"target": "Abl2", "test": "enzyme activity, inhibitor", "conditions": "10 µM", "inhibition [%]": 76, "SMILES": "Cc1ccc(Nc2nccc(N(C)c3ccc4c(C)n(C)nc4c3)n2)cc1S(N)(=O)=O"}
{"target": "PIK3C3", "test": "enzyme activity, inhibitor", "conditions": "10 µM", "inhibition [%]": "< 20", "SMILES": "CC(C)CCn1c(SCC(=O)Nc2ccccc2C(F)(F)F)nc2nccnc2c1=O"}
{"target": "Si", "test": "enzyme activity, inhibitor", "conditions": "25 µg/mL", "inhibition [%]": 25.7, "SMILES": "O=C1OC[C@H]2OC(=O)c3cc(O)c(O)c(O)c3-c3c(O)c(O)c(O)c4c3C(=O)O[C@H]([C@H]3OC(=O)c5c-4c(O)c(O)c(O)c5[C@H]3O)[C@@H]2OC(=O)c2cc(O)c(O)c(O)c2-c2c1cc(O)c(O)c2O"}
{"target": "PIK3C3", "test": "enzyme activity, inhibitor", "conditions": "10 µM", "inhibition [%]": 28, "SMILES": "O=C(CSc1nc2nccnc2c(=O)n1CCc1ccccc1)Nc1nccs1"}
{"target": "TYR", "test": "enzyme activity, inhibitor", "conditions": "50 µg/mL", "inhibition [%]": 57.4, "SMILES": "Cc1ccc(C(C)C)cc1NC(=O)COC(=O)/C=C/c1ccc(Cl)cc1"}
{"target": "ESR1", "test": "cell-free assay", "conditions": "10 µM", "inhibition [%]": -2.9, "SMILES": "O=C(c1ccc(Cl)cc1)N(Cc1ccccc1)C1CCCCC1"}
{"target": "NAD(+) hydrolase SARM1 (SARM1, Homo sapiens, UniProt Q6SZW1)", "test": "enzyme activity, inhibitor", "conditions": "10 µM", "inhibition [%]": 100, "SMILES": "Ic1cccc2cnccc12"}
{"target": "TYR", "test": "enzyme activity, inhibitor", "conditions": "50 µg/mL", "inhibition [%]": 53.8, "SMILES": "Cc1ccc(C(C)C)cc1NC(=O)COC(=O)c1ccc(O)cc1"}
{"target": "ESR1", "test": "ligand displacement, radioligand", "conditions": "10 µM", "inhibition [%]": 8, "SMILES": "CCN(Cc1ccccc1C(F)(F)F)C(=O)C1CCN(S(=O)(=O)c2ccc3[nH]ncc3c2)CC1"}
{"target": "Leucine-rich repeat serine/threonine-protein kinase 2 (LRRK2, Homo sapiens, UniProt Q5S007)", "test": "enzyme activity, inhibitor, FRET", "conditions": "1 µM", "inhibition [%]": 0, "SMILES": "CN(C)C1CCN(CC#Cc2nn(C3CCCC3)c3nc(NCc4ccccc4)ncc23)C1 (stereo not drawn)"}
{"target": "PRKACB", "test": "enzyme activity, inhibitor, radiometric", "conditions": "2 µM", "inhibition [%]": 91.3, "SMILES": "Cn1cnc(Br)c1C1=CN(c2ncnc3[nH]cnc23)CCS1"}
{"target": "Serine/threonine-protein kinase SMG1 (SMG1, Homo sapiens, UniProt Q96Q15)", "test": "target engagement in cells, inhibitor, chemoproteomics", "system": "Huh-7", "conditions": "1 µM", "inhibition [%]": -15.7, "SMILES": "CNc1cc(Oc2cc(C(=O)Nc3cc(N4CCN(C)CC4)cc(C(F)(F)F)c3)ccc2C)ncn1"}
